Measurements taken from ChEMBL document CHEMBL4765395, “Design, diversity-oriented synthesis and biological evaluation of novel heterocycle derivatives as non-nucleoside HBV capsid protein inhibitors” (Eur J Med Chem, 2020).
One block for each compound: values may come before it. Activity calls are given as the source filed them. No cut-off for these calls is given here.

Tests used:
[1] = tested on: Hepatitis B virus; experiment: Antiviral activity against HBV infected in human HepG2.2.15 cells assessed as reduction in intracellular viral DNA level at 50 uM incubated for 4 days prior to compound washout followed by compound addition and measured after 4 days by fluorogenic probe based RT-qPCR analysis relative to control; assay type: functional; details: for inhibition at 50 µM: HepG2.2.15, 192 h, time 8 day; for inhibition: time 8.0 day
[2] = tested on: HepG2 2.2.15; experiment: Cytotoxicity against human HepG2.2.15 cells assessed as reduction in cell viability at 50 uM incubated for 4 days prior to compound washout followed by compound addition and measured after 4 days by CCK8 assay relative to control; assay type: cell-based; details: hepg2 2.2.15, 192 h, time 8 day
[3] = tested on: HepG2 2.2.15; experiment: Cytotoxicity against human HepG2.2.15 cells assessed as reduction in cell viability at 20 uM incubated for 4 days prior to compound washout followed by compound addition and measured after 4 days by CCK8 assay relative to control; assay type: cell-based; details: hepg2 2.2.15, 192 h, time 8 day
[4] = tested on: Hepatitis B virus; experiment: Antiviral activity against HBV infected in human HepG2.2.15 cells assessed as reduction in intracellular viral DNA level at 20 uM incubated for 4 days prior to compound washout followed by compound addition and measured after 4 days by fluorogenic probe based RT-qPCR analysis relative to control; assay type: functional; details: for inhibition: time 8.0 day; for inhibition at 20 µM: HepG2.2.15, 192 h, time 8 day
[5] = tested on: Hepatitis B virus; experiment: Binding affinity to recombinant HBV capsid protein assessed as response value at 50 uM by surface plasmon resonance analysis (reference value: 14.56)
Method in brief: (§1)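 Recombinant HBV capsid protein purified and amine-coupled to a CM5 sensor chip. Six doses of test compound run with running buffer containing 5% DMSO, plus eight solvent-calibration solutions and 50% DMSO solution. Samples centrifuged 15 min before loading. PBS and NaAc-HAc buffers used. Binding read as SPR response.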

[6] = Selectivity index, ratio of CC50 for human HepG2.2.15 cells to IC50 for antiviral activity against HBV infected in human HepG2.2.15 cells assessed as reduction in intracellular viral DNA level; assay type: toxicity, cell-based; details: read-out: Ratio CC50/IC50
[7] = tested on: Hepatitis B virus; experiment: Binding affinity to recombinant HBV capsid protein assessed as response value at 12.5 uM by surface plasmon resonance analysis (reference value: 14.56); method in brief: as §1
[8] = Cytotoxicity against human HepG2.2.15 cells assessed as reduction in cell viability incubated for 4 days prior to compound washout followed by compound addition and measured after 4 days by CCK8 assay; assay type: cell-based, HepG2 2.2.15; details: time 8 day
Method in brief: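 Cytotoxicity in HepG2.2.15 cells was measured with five doses (100, 20, 4, 0.8, 0.16 µM) over 8 days, with medium changed on day 4. CCK-8 (10%) was added 0.5 h before the end, OD was read at 450/630 nm, and CC50 is the concentration killing 50% of cells against untreated controls.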

[9] = tested on: Hepatitis B virus; experiment: Antiviral activity against HBV infected in human HepG2.2.15 cells assessed as reduction in intracellular viral DNA level incubated for 8 days by fluorogenic probe based RT-qPCR analysis; details: HepG2.2.15, 192 h
[10] = Cytotoxicity against human HepG2.2.15 cells assessed as reduction in cell viability incubated for 4 days prior to compound washout followed by compound addition and measured after 4 days by […]; assay type: cell-based, HepG2 2.2.15; details: time 8 day
[11] = tested on: HepG2 2.2.15; experiment: Cytotoxicity against human HepG2.2.15 cells assessed as reduction in cell viability at 100 uM incubated for 4 days prior to compound washout followed by compound addition and measured after 4 days by CCK8 assay relative to control; assay type: cell-based; details: hepg2 2.2.15, 192 h, time 8 day
Method in brief: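 Three wells of 4000 HepG2.2.15 cells per well received a single 100 µM concentration for 8 days, with medium replaced on day 4. CCK-8 (10%) was added 0.5 h before the end, and OD was read at 450 and 630 nm. Percent cell death was calculated against untreated cells.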

[12] = tested on: Hepatitis B virus; experiment: Binding affinity to recombinant HBV capsid protein assessed as response value at 6.25 uM by surface plasmon resonance analysis (reference value: 14.56); method in brief: as §1
[13] = tested on: Hepatitis B virus; experiment: Antiviral activity against HBV infected in human HepG2.2.15 cells assessed as […] incubated for 4 days prior to compound washout followed by compound addition and measured after 4 days by fluorogenic probe based RT-qPCR analysis; assay type: functional, organism-based
[14] = tested on: Hepatitis B virus; experiment: Antiviral activity against HBV infected in human HepG2.2.15 cells assessed as reduction in HBsAg secretion incubated for 4 days prior to compound washout followed by compound addition and measured after 4 days by ELISA; assay type: functional, organism-based
Method in brief: (§2)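 Five doses (100, 20, 4, 0.8, 0.16 µM) were added in triplicate to HepG2.2.15 cultures for 8 days, with fresh medium on day 4 and untreated controls. Day-8 supernatants were assayed for HBsAg and HBeAg by ELISA kit with absorbance read-out. IC50 is the concentration giving 50% inhibition of antigen secretion.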

[15] = tested on: Hepatitis B virus; experiment: Antiviral activity against HBV infected in human HepG2.2.15 cells assessed as reduction in HBeAg secretion incubated for 4 days prior to compound washout followed by compound addition and measured after 4 days by ELISA; assay type: functional, organism-based; method in brief: as §2
[16] = tested on: Hepatitis B virus; experiment: Binding affinity to recombinant HBV capsid protein assessed as response value at 25 uM by surface plasmon resonance analysis (reference value: 14.56); method in brief: as §1
[17] = tested on: Hepatitis B virus; experiment: (§3) Binding affinity to recombinant HBV capsid protein by surface plasmon resonance analysis; method in brief: as §1
[18] = as §3; parameters: species or system Hepatitis B virus; method in brief: as §1
[19] = Selectivity index, ratio of CC50 for human HepG2.2.15 cells to IC50 for antiviral activity against HBV infected in human HepG2.2.15 cells assessed as reduction in HBeAg secretion; assay type: toxicity, cell-based; details: read-out: Ratio CC50/IC50
[20] = tested on: Hepatitis B virus; experiment: Binding affinity to recombinant HBV capsid protein assessed as response value at 100 uM by surface plasmon resonance analysis (reference value: 14.56); method in brief: as §1
[21] = Selectivity index, ratio of CC50 for human HepG2.2.15 cells to IC50 for antiviral activity against HBV infected in human HepG2.2.15 cells assessed as reduction in HBsAg secretion; assay type: toxicity, cell-based; details: read-out: Ratio CC50/IC50
[22] = tested on: Hepatitis B virus; experiment: Antiviral activity against HBV infected in human HepG2.2.15 cells assessed as […] at 100 uM incubated for 4 days prior to compound washout followed by compound addition and measured after 4 days by fluorogenic probe based RT-qPCR analysis relative to control; assay type: functional; details: for inhibition at 100 µM: HepG2.2.15, 192 h, time 8 day; for inhibition: time 8.0 day
[23] = tested on: Hepatitis B virus; experiment: Binding affinity to recombinant HBV capsid protein assessed as response value at 14.8 uM by surface plasmon resonance analysis (reference value: 11.31); method in brief: as §1
[24] = tested on: Hepatitis B virus; experiment: Binding affinity to recombinant HBV capsid protein assessed as response value at 6.6 uM by surface plasmon resonance analysis (reference value: 11.31); method in brief: as §1
[25] = tested on: Hepatitis B virus; experiment: Binding affinity to recombinant HBV capsid protein assessed as response value at 9.9 uM by surface plasmon resonance analysis (reference value: 11.31); method in brief: as §1
[26] = tested on: Hepatitis B virus; experiment: Binding affinity to recombinant HBV capsid protein assessed as response value at 22.2 uM by surface plasmon resonance analysis (reference value: 11.31); method in brief: as §1

SMILES: CC(C)Cc1nc(-c2cccc(F)c2)ncc1C(=O)NCc1ccc(F)cc1
inhibition at 50 µM [1]: 35.6% | Activity [2]: Non-Toxic

SMILES: CC(C)Cc1nc(-c2ccsc2)sc1C(=O)NCc1ccc(F)cc1
Activity [3]: 6.7% | inhibition [4]: inactive

SMILES: CC(C)Cc1sc(-c2nccs2)nc1C(=O)NCc1ccc(F)cc1
Activity [5]: 41.4 RU | selectivity ratio [6]: 25.7 | Activity [7]: 23.9 RU | CC50 at 192 h [8]: 59.2 µM | IC50 [9]: 1.33 µM | CC50 at 192 h [10]: 50.4 µM | Activity [11]: 98.8% | Activity [12]: 17.7 RU | IC50 [13]: 2.3 µM | IC50 [14]: 31.7 µM | IC50 [15]: 31.7 µM | Activity [16]: 38.4 RU | Activity [17]: Dose-dependent effect | Kd [18]: 50.6 µM | selectivity ratio [19]: 1.9 | Activity [20]: 63.5 RU | selectivity ratio [21]: 1.9 | inhibition at 100 µM [22]: 97.3%

SMILES: CC(C)Cc1nc(-c2cc3ccccc3s2)sc1C(=O)NCc1ccc(F)cc1
Activity [3]: Non-Toxic | inhibition at 20 µM [4]: 21.1%

SMILES: CCOC(=O)c1cn(-c2cccc(F)c2)nc1NC
Activity [11]: 5.7% | inhibition [22]: inactive

SMILES: CC(C)Cc1nc(NC(=O)c2cccs2)sc1C(=O)NCc1ccc(F)cc1
Activity [3]: 15.2% | inhibition [4]: inactive

IC50 [13]: 0.6 µM | IC50 [14]: > 100 µM | IC50 [15]: > 100 µM
SMILES: Nc1ccn([C@@H]2CS[C@H](CO)O2)c(=O)n1 [LAMIVUDINE]
selectivity ratio [6]: > 167 | CC50 at 192 h [8]: > 100 µM | Activity [11]: 12.7% | inhibition at 100 µM [22]: 87.9%

SMILES: CC(C)Cc1nc(-c2ccccc2)ncc1C(=O)NCc1ccccc1
inhibition [1]: inactive | Activity [2]: Non-Toxic

SMILES: COC(=O)c1nc(-c2ccccc2OC)cnc1NC(=O)c1ccccc1
inhibition [1]: inactive | Activity [2]: 5.7%

SMILES: CCNc1nn(-c2cccc(F)c2)cc1C(=O)OCC
Activity [11]: 10.9% | inhibition at 100 µM [22]: 39.9%

SMILES: CC(C)Cc1nc(-c2cccs2)sc1C(=O)NCc1ccc(F)cc1
Activity [3]: 17.8% | inhibition [4]: inactive

SMILES: CC(C)Cc1sc(-c2nccs2)nc1C(=O)Nc1ccc(F)cc1
selectivity ratio [6]: 36.7 | CC50 at 192 h [8]: 80.8 µM | Activity [23]: 20.6 RU | Activity [11]: Non-Toxic | Activity [24]: 15.4 RU | Activity [25]: 18.8 RU | IC50 [13]: 2.2 µM | IC50 [14]: > 100 µM | IC50 [15]: > 100 µM | Activity [17]: Dose-dependent effect | Kd [18]: 60 µM | selectivity ratio [19]: < 0.8 | selectivity ratio [21]: < 0.8 | inhibition at 100 µM [22]: 89.8% | Activity [26]: 26.4 RU

IC50 [13]: 9.9 µM | IC50 [14]: > 100 µM | IC50 [15]: 9.7 µM
SMILES: CC(C)Cc1nc(-c2cccc(F)c2)ncc1C(=O)O
selectivity ratio [6]: > 10.1 | CC50 at 192 h [8]: > 100 µM | inhibition at 50 µM [1]: 54.2% | Activity [2]: Non-Toxic | selectivity ratio [19]: > 10.3

SMILES: O=C(NCc1ccc(F)cc1Cl)c1cn(-c2nccs2)nc1NCc1ccccc1
Activity [11]: 29.2% | inhibition at 100 µM [22]: 41.6%

SMILES: CC(C)Cc1nc(NC(=O)c2ccc(F)cc2)sc1C(=O)NCc1ccc(F)cc1
Activity [3]: 20.7% | inhibition at 20 µM [4]: 29.2%

SMILES: CCOC(=O)c1cnc(-c2cccc(F)c2)nc1CC(C)C
inhibition at 50 µM [1]: 46.3% | Activity [2]: Non-Toxic

SMILES: O=C(NCc1ccc(F)cc1)c1ccc(-c2ccccc2)nc1-c1ccccc1
inhibition [1]: inactive | Activity [2]: 4.4%

IC50 [13]: 40.5 µM | IC50 [14]: 3.8 µM | IC50 [15]: 62.3 µM
SMILES: CC(C)Cc1nc(-c2ccncc2)sc1C(=O)NCc1ccc(F)cc1
selectivity ratio [6]: > 2.5 | CC50 at 192 h [8]: > 100 µM | Activity [3]: 35.8% | selectivity ratio [19]: > 1.6 | inhibition at 20 µM [4]: 57.8% | selectivity ratio [21]: > 26.3

SMILES: CC(C)Cc1nc(NS(=O)(=O)c2ccc(F)cc2)sc1C(=O)NCc1ccc(F)cc1
Activity [3]: 17.5% | inhibition [4]: inactive

SMILES: Cc1ccc(-c2nc(CC(C)C)c(C(=O)NCc3ccc(F)cc3)s2)s1
Activity [3]: Non-Toxic | inhibition [4]: inactive

SMILES: CCOC(=O)c1cn(-c2cccc(F)c2)nc1SC1CCCCC1
Activity [11]: 18.1% | inhibition [22]: inactive

SMILES: O=C(NC1CC1)c1cn(-c2cccc(F)c2)nc1NCc1ccccc1
Activity [11]: 40.8% | inhibition at 100 µM [22]: 38.8%

SMILES: CCOC(=O)c1cnc(-c2ccccc2)nc1CC(C)C
inhibition at 50 µM [1]: 37.3% | Activity [2]: Non-Toxic

SMILES: O=C(NCc1ccc(F)cc1F)c1cn(-c2nccs2)nc1NCc1ccccc1
Activity [11]: 16.9% | inhibition at 100 µM [22]: 32.9%

IC50 [13]: 2.7 µM | IC50 [14]: 21 µM | IC50 [15]: 30.1 µM
SMILES: CC(C)Cc1sc(-c2nccs2)nc1C(=O)NCc1ccc(F)cc1F
selectivity ratio [6]: 16.8 | CC50 at 192 h [8]: 45.4 µM | Activity [11]: 24.9% | selectivity ratio [19]: 1.5 | selectivity ratio [21]: 2.2 | inhibition at 100 µM [22]: 83.8%

SMILES: CCOC(=O)c1cn(-c2nccs2)nc1NCc1ccccc1
Activity [11]: 30.4% | inhibition [22]: inactive

SMILES: CCOC(=O)c1cn(-c2cccc(F)c2)nc1NCc1ccccc1
Activity [11]: Non-Toxic | inhibition at 100 µM [22]: 14.6%
